The results in this text go back to ChEMBL document CHEMBL1142234, “Structure-based discovery of an inhibitor of Arf activation by Sec7 domains through targeting of protein-protein complexes” (Proc Natl Acad Sci U S A, 2007).

By pKi is commonly meant the Ki on a negative log10 scale, so that one unit is a factor of ten. For orientation: pKd means −log10 of the Kd, conventionally taken in molar units.

pKd, pKi: −log10 of the molar value. Activity calls are given as the source filed them. The calls are words filed in the database; no cut-off is given here.

The target in assay [1] is ADP-ribosylation factor 1 (Homo sapiens) (UniProt P84077). The experiment in a line: Reduction in nucleotide exchange on Arf1 using ARNO4M. The essentials:
(§1)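 [Δ17]Arf1 lacking its N-terminal helix, GDP-loaded, with the BFA-sensitised Sec7 domain of human ARNO (4 mutations). Inhibitor was preincubated 5 min, then GTP or mGTP was added. Apparent rate constants were fitted. Means ± SD of ≥3 independent experiments.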

The nature of assay [2]: Inhibition of mGDP/GTP exchange on delta17 Arf1 at 150 uM.
Assay [3] in a line: Inhibition of mGTP/GTP exchange on delta17 Arf1 at 150 uM.
The nature of assay [4]: Inhibition of GTP binding to Arf-ARNO complex. In a few lines:
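Nucleotide-free Arf1/ARNO complex made by removing GDP with alkaline phosphatase (20 units) plus 2 mM EDTA. GTP binding to the complex (0.2 μM) started with 1 μM mGTP, with or without 150 μM inhibitor. Mant fluorescence read at 37°C in Tris pH 8 buffer with MgCl2; mean ± SD of ≥3 experiments.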

Assay [5] is filed under the species Homo sapiens. In words: (§2) Inhibition of human Arf-GDP-ARNO complex at 100 uM by fluorescence anisotropy. The essentials: (§3)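 Alexa 488 N-terminally labelled [Δ17]Arf1-GDP was held at 10 nM and titrated by serial dilution of wild-type ARNO Sec7, starting at 400 μM, with or without 100 μM inhibitor.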
(Polarisation of emitted light reports the rotation of a fluorescent probe.)

The species entered for assay [6] is Homo sapiens. The experiment in a line: Effect on activation of human RhoA/Gef337 at 150 uM. In a few lines:
(§4)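 Specificity panel: each small GTPase (1 μM, GST-fused RhoG or RhoA) with its GEF (50 nM; DH1 domain of TRIO or DH domain of GEF337), with or without 150 μM inhibitor. Exchange started with 2 μM mGTP and followed by time-resolved fluorescence.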

For assay [7], the species on record is Homo sapiens. The experiment in a line: Effect on activation of human RhoG/TriD1 at 150 uM. The essentials:
as §4

Assay [8] in a line: Inhibition of delta17 Arf1 activation stimulated by Sec7 domain of BIG1.
Assay [9] is described as follows: Inhibition of delta14 Arf5 activation stimulated by Sec7 domain of BIG1.
Assay [10] deals with HeLa. The experiment in a line: Dispersion of cis golgi marker betaCoP in human HeLa cells at 100 uM for 2 hrs. It is filed as functional, cell-based. In a few lines: (§5)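 HeLa cells were exposed 2 h to 100 μM compound, with 0.5% DMSO as vehicle control, then fixed. Primary antibody was applied overnight at 4°C in PBS/0.25% BSA/0.01% Tween 20/0.01% saponin: TGN46 1:200, βCOP 1:100, KDEL receptor 1:500. Alexa 488 secondary was applied 20 min at room temperature. Marker localisation was imaged by confocal microscopy.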

Assay [11] deals with HeLa. In words: Dispersion of cis golgi marker KDEL in human HeLa cells at 100 uM for 2 hrs. It is filed as functional, cell-based. In a few lines: as §5
For assay [12], the system named is HeLa. The experiment in a line: Dispersion of trans golgi marker TGN46 in human HeLa cells at 100 uM for 2 hrs. It counts as functional, cell-based. In a few lines: as §5
Assay [13] relates to MDCK. In words: Inhibition of rate of migration in MDCK cells expressing wild type ARNO. It counts as functional, cell-based. The settings on record: Canis lupus familiaris. The essentials:
(§6)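 MDCK cells carrying tetracycline-repressible myc-wt-ARNO were grown as monolayers on collagen I and scratch-wounded. Cells were kept in MEM/5% FBS with or without compound. Doxycycline at 20 ng/ml repressed the transgene (endogenous ARNO only); without it, wt-ARNO was expressed. Wound closure was imaged every 5 min for 16 h at 37°C. Rate (μm2/h) was taken from hourly area increments over 8 h. Means ± SD of ≥3 experiments.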

Assay [14] concerns MDCK. In words: Inhibition of rate of migration of MDCK cells expressing endogenous levels of ARNO. It is filed as functional, cell-based. The following applies: Canis lupus familiaris. In a few lines: as §6
Assay [15] concerns the target ADP-ribosylation factor 1 (Homo sapiens) (UniProt P84077). The experiment in a line: Inhibition of ARNO-stimulated nucleotide exchange of Arf1. In a few lines:
(§7)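 GDP-loaded Arf isoforms truncated of the N-terminal helix (1 μM) with 50 nM Sec7 GEF. Runs were done with or without 150 μM inhibitor, preincubated 5 min, at 37°C in Tris pH 8/NaCl/MgCl2/2-mercaptoethanol buffer. Reaction was started with 2 μM mGTP and nucleotide exchange followed by time-resolved fluorescence.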

For assay [16], the target named is ADP-ribosylation factor 5 (Homo sapiens) (UniProt P84085). In words: Inhibition of ARNO-stimulated nucleotide exchange of Arf5. In a few lines:
as §7

The target of assay [17] is ADP-ribosylation factor 6 (Homo sapiens) (UniProt P62330). In words: Inhibition of ARNO-stimulated nucleotide exchange of Arf6. In a few lines:
as §7

In assay [18] the test system is HeLa. The experiment in a line: Inhibition of endogenous Arf activation in human HeLa cells. It is filed as cell-based. The essentials:
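Activation of endogenous Arf proteins in HeLa cells was measured by pull-down of GTP-loaded Arf through binding to the GGA3 effector.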

Assay [19] concerns MDCK. In words: Increase in rate of migration of MDCK cells expressing wild type ARNO relative to non-induced wild type ARNO cells. It counts as functional, Canis lupus familiaris. The essentials: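 MDCK cells stably carrying N-terminal c-myc wt-ARNO under a tetracycline-repressible transactivator, grown on collagen I (3 μg/ml). Confluent monolayers were scratch-wounded, then kept in MEM/5% FBS with 20 ng/ml doxycycline (repressed) or without it (induced). Time-lapse imaging every 5 min for 16 h at 37°C, 5% CO2. Wound-area rate (μm2/h) was taken over 1-h intervals for 8 h; mean ± SD, ≥3 experiments.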

Assay [20] is described as follows: Inhibition of delta17 Arf1 using ARNO4M. The settings on record: read-out: Ki app. In a few lines: as §1
Assay [21] is described as follows: as §2. The essentials:
as §3

ADP-ribosylation factor 1 (Homo sapiens), sequence (P84077 whole entry, the tested form may be a part, canonical isoform): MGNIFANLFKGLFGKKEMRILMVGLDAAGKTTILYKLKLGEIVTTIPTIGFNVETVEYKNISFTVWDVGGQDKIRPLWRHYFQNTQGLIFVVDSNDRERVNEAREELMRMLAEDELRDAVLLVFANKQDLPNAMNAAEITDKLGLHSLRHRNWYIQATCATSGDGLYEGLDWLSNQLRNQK
ADP-ribosylation factor 5 (Homo sapiens), sequence (P84085 whole entry): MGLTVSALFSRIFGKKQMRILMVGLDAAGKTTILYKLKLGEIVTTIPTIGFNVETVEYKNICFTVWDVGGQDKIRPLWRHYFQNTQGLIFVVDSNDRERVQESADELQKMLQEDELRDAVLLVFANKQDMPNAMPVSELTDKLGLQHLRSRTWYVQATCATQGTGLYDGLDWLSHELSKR
ADP-ribosylation factor 6 (Homo sapiens), sequence (P62330 whole entry): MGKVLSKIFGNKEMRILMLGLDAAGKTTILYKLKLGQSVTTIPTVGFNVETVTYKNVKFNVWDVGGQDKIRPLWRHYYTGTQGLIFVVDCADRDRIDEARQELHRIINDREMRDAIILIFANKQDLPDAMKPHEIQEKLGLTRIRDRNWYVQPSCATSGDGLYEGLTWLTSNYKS

On to `O=[N+]([O-])c1ccc(Nc2c([N+](=O)[O-])ccc3c2=NC2(CCCCC2)N=3)cc1`, for which the Kapp in [1] is 0.0078 s⁻¹; in [2], 0.0004 s⁻¹; in [3], 0.0005 s⁻¹; in assay [4], 0.085 s⁻¹. The result (in the assay listed under Homo sapiens [5]; in assay [17]) was inactive. Besides, the Activity in the assay listed under Homo sapiens [6] was found to be 0.0028 s⁻¹; in the assay listed under Homo sapiens [7] it was 0.003 s⁻¹; with MDCK [19], 54%. Also, the outcome (in assay [8]; in [9]; with HeLa [10]; with HeLa [11]; in the assay on HeLa [12]; in the assay with MDCK [13]) was Active. Besides, the outcome (in the assay on MDCK [14]; in assay [15]; in [16]; in the assay on HeLa [18]) was Active.

In the case of `C[C@H]1CCC/C=C/[C@@H]2C[C@H](O)C[C@H]2[C@H](O)/C=C/C(=O)O1` [BREFELDIN A], the pKi in assay [20] is 4.82. In [21], the negative logarithm of the Kd (pKd) is 5.07. Besides, the result in the assay on HeLa [10] and in the assay on HeLa [11] was Active.
